Source: PubChem (several laboratories)
A selection: hits, their analogues and other compounds. The true share with any hit is near 1.3%.
GASC-1 inh: blocks human GASC-1 demethylase activity | Q9H3R0 | GST-JMJD2C(1-420) H3K9me3 demethylation, DELFIA europium | inhibition, % at 2.35 µM | 0.069% of 330,000 active | AID 2099;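 active = more than half of a compound's replicate wells show inhibition beyond 50%, single wells judged on their own value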;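 also: signal counts dimethyl H3K9 product captured on neutravidin plate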
Target sequence (Q9H3R0 1-420 limits assumed): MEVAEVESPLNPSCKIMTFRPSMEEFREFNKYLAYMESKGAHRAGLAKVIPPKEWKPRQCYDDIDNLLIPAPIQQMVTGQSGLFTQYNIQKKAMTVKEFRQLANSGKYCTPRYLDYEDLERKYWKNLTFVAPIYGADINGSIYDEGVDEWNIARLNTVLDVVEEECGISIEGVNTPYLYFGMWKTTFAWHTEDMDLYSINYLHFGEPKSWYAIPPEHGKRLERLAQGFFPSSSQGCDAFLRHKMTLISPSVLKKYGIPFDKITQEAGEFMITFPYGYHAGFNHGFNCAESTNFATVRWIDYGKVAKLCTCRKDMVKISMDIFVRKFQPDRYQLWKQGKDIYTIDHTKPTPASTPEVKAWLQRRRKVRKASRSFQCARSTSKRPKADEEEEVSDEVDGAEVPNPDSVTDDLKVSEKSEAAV
Furin inh: inhibitors of human furin; P09958; purified furin, fluorogenic substrate cleavage; inhibition, % at 20 µM or 30 µM; 0.061% of 220,000 active; in the data active = inhibition above about 25%
PGE2 EP2 inh: inhibitors of human EP2 prostaglandin E2 receptor; P43116; C6 glioma cells expressing human EP2, cAMP TR-FRET; cells stimulated with saturating PGE2; inhibition, % at 25 µM; 0.52% of 260,000 active;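 active = percent inhibition above 40 after rounding to a whole number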;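 also: rat C6 glioma host cells with rolipram phosphodiesterase inhibitor present; the protocol text gives 20 µM as final concentration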
Target sequence (P43116 whole entry, looked up): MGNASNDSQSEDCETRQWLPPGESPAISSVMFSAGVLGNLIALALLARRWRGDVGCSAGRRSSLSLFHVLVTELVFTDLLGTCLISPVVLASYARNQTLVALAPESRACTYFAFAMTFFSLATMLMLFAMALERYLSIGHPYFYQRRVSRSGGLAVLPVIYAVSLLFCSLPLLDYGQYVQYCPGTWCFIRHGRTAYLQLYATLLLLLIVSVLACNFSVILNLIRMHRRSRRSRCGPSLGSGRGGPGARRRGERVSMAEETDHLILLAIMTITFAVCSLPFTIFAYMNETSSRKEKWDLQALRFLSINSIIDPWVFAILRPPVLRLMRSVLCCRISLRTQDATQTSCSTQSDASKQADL
EP2 modulator: modulators of human EP2 prostaglandin E2 receptor | P43116 | EP2-expressing cells, cAMP HTRF FRET, PGE2 co-stimulation | induction, % at 25 µM | 0.83% of 260,000 active | AID 940;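 active = compounds whose cAMP rise, as percent of the full-agonist control response, exceeds 60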;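 also: rat C6 glioma line stably carrying human EP2 under a CMV promoter; the protocol text gives 20 µM as final concentration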
NR2E3 ag-1: human photoreceptor-specific nuclear receptor agonism; CHO-S Gal4-NCOR/VP16-NR2E3 two-hybrid, luciferase; inhibition of corepressor binding, % at 3.98 µM; 0.35% of 360,000 active; AID 602229;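 active = inhibition above the mean of all tested compounds plus 3 SD, cut at about 70% in these data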;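 also: higher means lower luciferase signal from less NR2E3 corepressor binding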
NR2E3 ag-2: activates human photoreceptor nuclear receptor NR2E3 | 0.12% of 320,000 active | inhibition of corepressor binding, % at 4.78 µM | GST-NR2E3/biotin-RetCOR TR-FRET, 1536-well | Q9Y5X4;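 active = percent inhibition above the cutoff of mean plus 3 SD of all tested compounds, set per screening campaign, cut at about 20% in these data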
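System: GST-tagged NR2E3 plus biotinylated RetCOR corepressor; Buffer or medium: pH 7.5 Tris-based buffer; Probe or stimulus: RetCOR corepressor, biotinylated, 7 nM; Doses: compound at 4.8 µM, single dose; Schedule: 5 h incubation at 4 °C; Technique: time-resolved FRET; Evaluation: percent inhibition of TR-FRET ratio; Replication: one well per compound, singlicate testing.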
NR2E3 ag confirm: confirmation of human NR2E3 nuclear receptor agonists. shares compounds with NR2E3 ag-2. cell-free NR2E3 corepressor release, TR-FRET, 5 h. activation (reported as inhibition), % at 3.98 µM. 39% of 360 active. AID 2379; in the data active = activation above about 20%
PPARg-NCOR2 ctr: counter-screen for NR2E3 agonists: human PPARgamma-NCOR2 interaction agonists; shares compounds with NR2E3 ag-2; TR-FRET PPARg-NCOR2 coregulator interaction, biochemical; inhibition, % at 3.98 µM; 45% of 360 active; AID 504787; in the data active = inhibition above about 20%
Large screens that a line does not name were inactive (follow-up assays come after a bar, where shown).

COC(=O)c1ccc(C2C(C(=O)c3cc4ccccc4o3)=C(O)C(=O)N2CCCN(C)C)cc1 (stereo unspecified)	none
CC1(C)CC(=O)C2=C(C1)OC1=C(C(=O)CC(C)(C)C1)C2c1ccc(O)c([N+](=O)[O-])c1	none
CCC(=O)Nc1ccc(N2CCN(C(=O)C(C)C)CC2)cc1	none (no result: GASC-1 inh, Furin inh, NR2E3 ag-1, NR2E3 ag-2)
COc1ccccc1N1CCN(CC(=O)Nc2cccc(C(C)=O)c2)CC1	none (no result: GASC-1 inh, Furin inh, NR2E3 ag-1, NR2E3 ag-2)
CC1=NN(Cc2ccccc2)C(=O)C1	NR2E3 ag-2 20 | NR2E3 ag confirm inactive | PPARg-NCOR2 ctr inactive
CCc1c(C(=O)O)[nH]c2ccc(Br)cc12	NR2E3 ag-2 43 | NR2E3 ag confirm 41 | PPARg-NCOR2 ctr 30
COc1ccc2cc(CN(Cc3ccc4c(c3)OCO4)C(=O)Nc3ccccc3)c(=O)[nH]c2c1	none (no result: GASC-1 inh, Furin inh, NR2E3 ag-1, NR2E3 ag-2)
O=C(Nc1ccc(F)c(Cl)c1)C1CCN(C(=O)c2cccs2)CC1	none (no result: GASC-1 inh, Furin inh, NR2E3 ag-1, NR2E3 ag-2)
O=S(=O)(Nc1cc2nc3ccccc3nc2n1Cc1ccccc1)c1ccc(Cl)cc1	NR2E3 ag-2 33 | NR2E3 ag confirm inactive | PPARg-NCOR2 ctr inactive
N#Cc1c(NC(=O)c2ccc(Br)o2)n(-c2ccccc2)c2nc3ccccc3nc12	NR2E3 ag-2 24 | NR2E3 ag confirm 38 | PPARg-NCOR2 ctr 54
Cc1cccc(-c2noc(C)c2C(=O)Nc2cnn(Cc3ccc(F)cc3)c2)c1	none (no result: GASC-1 inh, Furin inh, NR2E3 ag-1, NR2E3 ag-2)
O=C(C1=C(O)C(=O)N(CCN2CCOCC2)C1c1cccs1)c1cc2ccccc2o1 (stereo unspecified)	NR2E3 ag-2 30 (no result: Furin inh, PGE2 EP2 inh, EP2 modulator) | NR2E3 ag confirm 31 | PPARg-NCOR2 ctr 34
O=C(O)CCCN1C(=O)/C(=C/C=C/c2ccco2)SC1=S	EP2 modulator 74, NR2E3 ag-2 32 | NR2E3 ag confirm inactive | PPARg-NCOR2 ctr 20
Cc1c(N2C(=O)c3ccc4c5c(ccc(c35)C2=O)CC4)c(=O)n(-c2ccccc2)n1C	NR2E3 ag-2 21 | NR2E3 ag confirm 26 | PPARg-NCOR2 ctr inactive
CC(=O)NC(CSc1cc(C)nc2ccc(Br)cc12)C(=O)O (stereo unspecified)	EP2 modulator 64, NR2E3 ag-2 25 | NR2E3 ag confirm inactive | PPARg-NCOR2 ctr 67
COc1cccc2cc(C(=O)C3=C(O)C(=O)N(CCN4CCOCC4)C3c3cccc(Cl)c3)oc12 (stereo unspecified)	NR2E3 ag-2 28 (no result: Furin inh, PGE2 EP2 inh, EP2 modulator) | NR2E3 ag confirm inactive | PPARg-NCOR2 ctr inactive
O=C(C1=C(O)C(=O)N(CC2CCCO2)C1c1ccc(Cl)cc1Cl)c1ccco1 (stereo unspecified)	NR2E3 ag-2 30 (no result: Furin inh) | NR2E3 ag confirm 24 | PPARg-NCOR2 ctr 25
C=CCSc1nc(-c2ccccc2)c(C#N)c(=O)[nH]1	NR2E3 ag-2 22 | NR2E3 ag confirm inactive | PPARg-NCOR2 ctr 41
CCOC(=O)c1sc2nc(N3CCOCC3)c3c(c2c1N)CCCC3	none
COc1ccc(/C=C2\SC(=S)N(CCC(=O)Nc3ccccc3C(=O)O)C2=O)cc1	none (no result: Furin inh, PGE2 EP2 inh, EP2 modulator)
Cc1ccc(C(=O)C2=C(O)C(=O)N(Cc3ccco3)C2c2cccc(Br)c2)o1 (stereo unspecified)	NR2E3 ag-2 31 (no result: Furin inh, PGE2 EP2 inh, EP2 modulator) | NR2E3 ag confirm inactive | PPARg-NCOR2 ctr inactive
O=C(C1=C(O)C(=O)N(CCN2CCOCC2)C1c1cccc(F)c1)c1cc2ccccc2o1 (stereo unspecified)	NR2E3 ag-2 33 (no result: Furin inh, PGE2 EP2 inh, EP2 modulator) | NR2E3 ag confirm 20 | PPARg-NCOR2 ctr 25
COc1ccc(CCN(C)C(=O)C2CCN(Cc3ccccc3Cl)CC2)cc1OC	none (no result: GASC-1 inh, Furin inh, NR2E3 ag-1, NR2E3 ag-2)
Cc1ccc(NC(=O)CCCCCC2NC(=O)NC2C)cc1 (stereo unspecified)	NR2E3 ag-2 87 | NR2E3 ag confirm 90 | PPARg-NCOR2 ctr 92
COc1cc(OC)cc(C(=O)N(Cc2ccc(C)cc2)Cc2cc3c(C)ccc(C)c3[nH]c2=O)c1	none (no result: GASC-1 inh, Furin inh, NR2E3 ag-1, NR2E3 ag-2)
CCc1nc(SCC(=O)c2ccc3c(c2)OCCO3)c2ccccc2n1	none
COc1cccc2cc(C(=O)C3=C(O)C(=O)N(CCN4CCOCC4)C3c3ccc(Cl)cc3)oc12 (stereo unspecified)	none
OCCOc1ccc(CN2CC(CN3CCOCC3)c3ccccc32)cc1 (stereo unspecified)	none (no result: GASC-1 inh, Furin inh, NR2E3 ag-1, NR2E3 ag-2)
O=C(NCc1ccccc1)c1ccc(-c2ccccc2C(F)(F)F)o1	none
CC1NC(=O)NC1CCCCCC(=O)Nc1ccc(F)c(Cl)c1 (stereo unspecified)	NR2E3 ag-2 90 | NR2E3 ag confirm 88 | PPARg-NCOR2 ctr 91
CSc1ccc(-c2nc(CSCC(=O)N3CCOCC3)c(C)o2)cc1	none
CCCN1CCN(C(c2cc3c(C)cc(C)cc3[nH]c2=O)c2nnnn2CCOC)CC1 (stereo unspecified)	none (no result: GASC-1 inh, Furin inh, NR2E3 ag-1, NR2E3 ag-2)
O=C(C1=C(O)C(=O)N(CCN2CCOCC2)C1c1cccnc1)c1cc2ccccc2o1 (stereo unspecified)	NR2E3 ag-2 32 | NR2E3 ag confirm inactive | PPARg-NCOR2 ctr inactive
OC1(c2ccccc2)CCN(Cc2ccccc2OCC2CCCO2)C1 (stereo unspecified)	none (no result: GASC-1 inh, Furin inh, NR2E3 ag-1, NR2E3 ag-2)
O=C(O)CC(C(=O)O)N1C(=O)/C(=C/C=C/c2ccco2)SC1=S (stereo unspecified)	NR2E3 ag-2 39 | NR2E3 ag confirm 36 | PPARg-NCOR2 ctr inactive
CN(C)CCCN1C(=O)C(O)=C(C(=O)c2cc3ccccc3o2)C1c1ccccc1 (stereo unspecified)	EP2 modulator 62, NR2E3 ag-2 30 (no result: PGE2 EP2 inh) | NR2E3 ag confirm 27 | PPARg-NCOR2 ctr 28
CC1CN(c2nc3c(c(=O)[nH]2)CCN(Cc2ccc(O)cc2)C3)CC(C)O1 (stereo unspecified)	none (no result: GASC-1 inh, Furin inh, NR2E3 ag-1, NR2E3 ag-2)
COc1ccc(C2CCN(CC(=O)N3CCCC3)CC2)cc1	none (no result: GASC-1 inh, Furin inh, NR2E3 ag-1, NR2E3 ag-2)
CCOC(=O)c1c(NC(=O)CSc2nnc(Cc3ccccc3)o2)sc(C(C)=O)c1C	NR2E3 ag-2 32 | NR2E3 ag confirm inactive | PPARg-NCOR2 ctr inactive
Cc1cc(C)n(-c2nc3ccccc3c3nc(C)nn23)n1	none
Cc1ccc(C2C(C(=O)c3cc4ccccc4o3)=C(O)C(=O)N2CCN2CCOCC2)cc1 (stereo unspecified)	NR2E3 ag-2 20 (no result: Furin inh, PGE2 EP2 inh, EP2 modulator) | NR2E3 ag confirm 25 | PPARg-NCOR2 ctr 25
Cc1ccc(C(=O)C2=C(O)C(=O)N(Cc3ccco3)C2c2cccc(Cl)c2)o1 (stereo unspecified)	NR2E3 ag-2 31 (no result: Furin inh, PGE2 EP2 inh, EP2 modulator) | NR2E3 ag confirm inactive | PPARg-NCOR2 ctr inactive
